# Experimental data gathered from unrelated publications.
# Each line is one published result; the experiments were not run side by side.
# Target: Cyclin-dependent kinase 16 (CDK16, Homo sapiens, UniProt Q00536)
Structure (SMILES),read-out,technique,tested at,remaining binding [%]
CN(C)c1nccc(-c2cnc3ncccn23)n1,binding,,1 µM,73
C[C@@H]1CN(c2ccc3ncc(-c4ccc5[nH]nc(C6CC6)c5c4)n3n2)C[C@H](C)O1,binding,competition with immobilised ligand,0.5 µM,100
Cc1cnn2ncc(-c3ccnc(N(C)C)n3)c2c1,binding,,1 µM,100
C=CC(=O)N1CCC(C(=O)NCC(=O)N2CCN(c3nc(-c4cnc(N)nc4C(F)F)nc(N4CCOCC4)n3)CC2)CC1,binding,competition with immobilised ligand,1 µM,100
C[C@@H](c1ccc(-n2cnc3c(N)ncnc32)cc1)N1CCc2nn(C)c(Cc3ccccc3)c2C1=O,binding,competition with immobilised ligand,0.1 µM,67
O=C(NC[C@@H]1[C@H]2CN(C(=O)OCc3cc(C(F)(F)F)cc(C(F)(F)F)c3)C[C@@H]12)c1ccc2[nH]nnc2c1,cell-free assay,competition with immobilised ligand,1 µM,100
COc1ncc2cc3ccccc3nc2c1C#N,cell-free assay,competition with immobilised ligand,5 µM,97
Nc1ncc2c(n1)-c1c([nH]c3ccc(C#CC4CC4)cc13)CCCC2,binding,competition with immobilised ligand,1 µM,100
CSc1cccnc1N1CCN(Cc2nc3ccccc3[nH]2)CC1,cell-free assay,competition with immobilised ligand,1 µM,81
COc1cnc(Nc2cccc(S(N)(=O)=O)c2)nc1N1CCN(c2ccccc2)C(=O)C1,binding,competition with immobilised ligand,1 µM,92
CN(CCCC(F)(F)F)c1nccc(-c2cnn3ncccc23)n1,binding,,1 µM,100
O=C(c1ccc(Nc2ncc(Cl)c(-c3ccc(Cl)s3)n2)cc1)N1CCC(N2CCCC2)CC1,binding,competition with immobilised ligand,1 µM,0.2
CC1CCCN1c1nccc(-c2cnn3ncccc23)n1 (stereo not shown),binding,,1 µM,100
CC(C)CC(=O)N1CCc2nc(-c3ccc(Br)cc3)nc(N(C)Cc3ccccc3)c2C1,cell-free assay,competition with immobilised ligand,0.1 µM,100
O=C(c1ccc(Nc2nccc(-c3cc4ccccc4s3)n2)cc1)N1CCC(N2CCCC2)CC1,binding,competition with immobilised ligand,1 µM,58
CS(=O)(=O)NCC[C@H](NC(=O)c1cncc2c1cnn2-c1ccc(F)cc1)c1ccnc(S(C)(=O)=O)c1,cell-free assay,competition with immobilised ligand,1 µM,100
O=C(c1ccc(Nc2ncc(Cl)c(-c3cc4ccccc4s3)n2)cc1)N1CCC(N2CCCC2)CC1,binding,competition with immobilised ligand,1 µM,0.7
C[C@@]1(Cc2ccc(C#N)cc2)C(=O)N(c2cc(Cl)cc(Cl)c2)c2ncc(C(=O)NC3(c4nc(C5CCC5)no4)CC3)n21,cell-free assay,competition with immobilised ligand,1 µM,97
C[C@H]1CCN(c2nccc(-c3cnn4ncccc34)n2)C1,binding,,1 µM,95
O=C(O)[C@@H]1[C@@H](Cn2nnc3ccccc3c2=O)CC[C@H]1C(=O)c1ccc(OCCC2CCOCC2)cc1,cell-free assay,competition with immobilised ligand,1 µM,100
N[C@H]1CCN(c2nccc(-c3cnn4ncccc34)n2)C1,binding,,1 µM,100
Cc1nc(N2CC[C@@H](O)C2)ncc1-c1cc(C(F)(F)F)cc2[nH]ncc12,binding,competition with immobilised ligand,1 µM,75
CCN1CCN(Cc2ccc(C(=O)Nc3ccc(C)c(Oc4ccc5c(c4)CC(=O)N5)c3)cc2C(F)(F)F)CC1,binding,competition with immobilised ligand,1 µM,100
O=C(Nc1ccc(Oc2ccc(F)cc2)cc1)N1CCc2ncccc2[C@H]1c1ccc(F)cc1,cell-free assay,competition with immobilised ligand,1 µM,65
O=C(NCC1CCOCC1)c1n[nH]cc1NC(=O)c1c(F)cccc1F,binding,competition with immobilised ligand,1 µM,57
